# Results reported in ChEMBL document CHEMBL1156009, “Eleven amino acid glucagon-like peptide-1 receptor agonists with antidiabetic activity” (J Med Chem, 2009).
# Calls of active or inactive are those of the source. No cut-off for these calls is given here. Square brackets hold non-standard residues; d marks the D form. Peptide text beside a SMILES is read from it. Bip(2'-Et-4'-OMe) = CCc1cc(OC)ccc1-c1ccc(C[C@H](N)C(=O)O)cc1; Bip(2'-Me) = Cc1ccccc1-c1ccc(C[C@H](N)C(=O)O)cc1; αMeF = C[C@](N)(Cc1ccccc1)C(=O)O; Aib = CC(C)(N)C(=O)O
# Biological target: T1, Glucagon-like peptide 1 receptor (Homo sapiens, UniProt P43220)
# T1 sequence (P43220 whole entry): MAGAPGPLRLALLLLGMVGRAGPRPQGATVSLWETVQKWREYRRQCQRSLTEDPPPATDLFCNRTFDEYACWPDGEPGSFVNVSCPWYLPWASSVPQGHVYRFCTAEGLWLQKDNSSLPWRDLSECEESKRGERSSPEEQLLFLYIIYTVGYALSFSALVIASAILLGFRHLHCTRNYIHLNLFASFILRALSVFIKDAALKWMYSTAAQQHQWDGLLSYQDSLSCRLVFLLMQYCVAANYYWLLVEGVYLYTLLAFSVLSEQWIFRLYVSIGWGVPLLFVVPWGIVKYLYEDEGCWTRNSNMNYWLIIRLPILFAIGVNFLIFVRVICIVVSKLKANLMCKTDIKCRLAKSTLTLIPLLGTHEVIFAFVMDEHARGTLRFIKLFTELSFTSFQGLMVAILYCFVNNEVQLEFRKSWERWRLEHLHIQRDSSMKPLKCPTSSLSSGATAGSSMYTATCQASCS
# Experiment: Agonist activity at human GLP1R expressed in CHO cells assessed as stimulation of intracellular [3H]cAMP accumulation after 30 mins by scintillation proximity assay
# Format: functional, cell-based
# Procedure, shortened: (§1)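 CHO cells stably expressing human or mouse GLP-1R, grown in F-12 with 10% FBS plus Geneticin (0.4 mg/mL human, 1 mg/mL mouse), plated 2×10^4/well overnight. Half-log dilutions made in DMSO, then in DPBS with 0.1 mM IBMX and 0.05% BSA (final 1% DMSO). Cells exposed 30 min. cAMP read by SPA and converted to pmol via standard curve. Duplicates, at least three separate runs.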
row,Structure (SMILES),EC50 [µM]
1,Cc1ccccc1-c1ccc(C[C@H](NC(=O)[C@H](Cc2ccc(-c3ccccc3)cc2)NC(=O)[C@H](CC(=O)O)NC(=O)[C@H](CO)NC(=O)[C@@H](NC(=O)[C@H](Cc2ccccc2)NC(=O)[C@@H](NC(=O)CNC(=O)[C@H](CCC(=O)O)NC(=O)[C@H](C)NC(=O)[C@@H](N)Cc2cnc[nH]2)[C@@H](C)O)[C@@H](C)O)C(N)=O)cc1,0.48
2,Cc1ccc(-c2ccc(C[C@H](NC(=O)[C@H](Cc3ccc(-c4ccccc4)cc3)NC(=O)[C@H](CC(=O)O)NC(=O)[C@H](CO)NC(=O)[C@@H](NC(=O)[C@H](Cc3ccccc3)NC(=O)[C@@H](NC(=O)CNC(=O)[C@H](CCC(=O)O)NC(=O)[C@H](C)NC(=O)[C@@H](N)Cc3cnc[nH]3)[C@@H](C)O)[C@@H](C)O)C(N)=O)cc2)cc1,0.27
3,CCc1cc(OC)ccc1-c1ccc(C[C@H](NC(=O)[C@H](CC(=O)O)NC(=O)[C@H](CO)NC(=O)[C@@H](NC(=O)[C@H](Cc2ccccc2)NC(=O)[C@@H](NC(=O)CNC(=O)[C@H](CCC(=O)O)NC(=O)[C@H](C)NC(=O)[C@@H](N)Cc2cnc[nH]2)[C@@H](C)O)[C@@H](C)O)C(=O)N[C@@H](Cc2ccc(-c3ccccc3C)cc2)C(N)=O)cc1,0.007
4,C[C@H](NC(=O)[C@@H](N)Cc1cnc[nH]1)C(=O)N[C@@H](CCC(=O)O)C(=O)NCC(=O)N[C@H](C(=O)N[C@@H](Cc1ccccc1)C(=O)N[C@H](C(=O)N[C@@H](CO)C(=O)N[C@@H](CC(=O)O)C(=O)N[C@@H](Cc1ccc(-c2ccccc2)cc1)C(=O)N[C@@H](Cc1ccc(-c2ccccc2)cc1)C(=O)N[C@@H](Cc1ccc(-c2ccccc2)cc1)C(N)=O)[C@@H](C)O)[C@@H](C)O,0.787
5,C[C@H](NC(=O)[C@@H](N)Cc1cnc[nH]1)C(=O)N[C@@H](CCC(=O)O)C(=O)NCC(=O)N[C@H](C(=O)N[C@@H](Cc1ccccc1)C(=O)N[C@H](C(=O)N[C@@H](CO)C(=O)N[C@@H](CC(=O)O)C(=O)N[C@@H](Cc1ccc(-c2ccccc2)cc1)C(=O)N[C@@H](Cc1ccc(-c2ccccc2)cc1)C(N)=O)[C@@H](C)O)[C@@H](C)O,0.545
6,C[C@H](NC(=O)[C@@H](N)Cc1cnc[nH]1)C(=O)N[C@@H](CCC(=O)O)C(=O)NCC(=O)N[C@H](C(=O)N[C@@H](Cc1ccccc1)C(=O)N[C@H](C(=O)N[C@@H](CO)C(=O)N[C@@H](CC(=O)O)C(=O)N[C@@H](Cc1ccc(-c2ccccc2)cc1)C(=O)N[C@@H](Cc1ccc(-c2ccccc2)cc1)C(=O)O)[C@@H](C)O)[C@@H](C)O,> 10
7,CCc1cc(OC)ccc1-c1ccc(C[C@H](NC(=O)[C@H](CC(=O)O)NC(=O)[C@H](CO)NC(=O)[C@@H](NC(=O)[C@](C)(Cc2ccccc2)NC(=O)[C@@H](NC(=O)CNC(=O)[C@H](CCC(=O)O)NC(=O)C(C)(C)NC(=O)[C@@H](N)Cc2cnc[nH]2)[C@@H](C)O)[C@@H](C)O)C(=O)N[C@@H](Cc2ccc(-c3ccccc3C)cc2)C(N)=O)cc1 (H-H[Aib]EGT[αMeF]TSD[Bip(2'-Et-4'-OMe)][Bip(2'-Me)]-NH2),0.00028
8,CCCc1ccccc1-c1ccc(C[C@H](NC(=O)[C@H](CC(=O)O)NC(=O)[C@H](CO)NC(=O)[C@@H](NC(=O)[C@H](Cc2ccccc2)NC(=O)[C@@H](NC(=O)CNC(=O)[C@H](CCC(=O)O)NC(=O)[C@H](C)NC(=O)[C@@H](N)Cc2cnc[nH]2)[C@@H](C)O)[C@@H](C)O)C(=O)N[C@@H](Cc2ccc(-c3ccccc3C)cc2)C(N)=O)cc1,0.093
9,Cc1ccccc1-c1ccc(C[C@H](NC(=O)[C@H](Cc2ccc(-c3ccccc3C)cc2)NC(=O)[C@H](CC(=O)O)NC(=O)[C@H](CO)NC(=O)[C@@H](NC(=O)[C@H](Cc2ccccc2)NC(=O)[C@@H](NC(=O)CNC(=O)[C@H](CCC(=O)O)NC(=O)[C@H](C)NC(=O)[C@@H](N)Cc2cnc[nH]2)[C@@H](C)O)[C@@H](C)O)C(N)=O)cc1,0.148
10,CCc1ccccc1-c1ccc(C[C@H](NC(=O)[C@H](CC(=O)O)NC(=O)[C@H](CO)NC(=O)[C@@H](NC(=O)[C@H](Cc2ccccc2)NC(=O)[C@@H](NC(=O)CNC(=O)[C@H](CCC(=O)O)NC(=O)[C@H](C)NC(=O)[C@@H](N)Cc2cnc[nH]2)[C@@H](C)O)[C@@H](C)O)C(=O)N[C@@H](Cc2ccc(-c3ccccc3)cc2)C(N)=O)cc1,0.027
11,C[C@H](NC(=O)[C@@H](N)Cc1cnc[nH]1)C(=O)N[C@@H](CCC(=O)O)C(=O)NCC(=O)N[C@H](C(=O)N[C@@H](Cc1ccccc1)C(=O)N[C@H](C(=O)N[C@@H](CO)C(=O)N[C@@H](CC(=O)O)C(=O)N[C@@H](Cc1ccc(-c2ccccc2)cc1)C(=O)N[C@@H](Cc1ccc(-c2ccc(F)cc2)cc1)C(N)=O)[C@@H](C)O)[C@@H](C)O,0.43
12,Cc1ccc(-c2ccc(C[C@H](NC(=O)[C@H](Cc3ccc(-c4ccccc4C)cc3)NC(=O)[C@H](CC(=O)O)NC(=O)[C@H](CO)NC(=O)[C@@H](NC(=O)[C@H](Cc3ccccc3)NC(=O)[C@@H](NC(=O)CNC(=O)[C@H](CCC(=O)O)NC(=O)[C@H](C)NC(=O)[C@@H](N)Cc3cnc[nH]3)[C@@H](C)O)[C@@H](C)O)C(N)=O)cc2)cc1,0.095

# Further lines, results first:
row,EC50 [µM],Structure (SMILES)
1,0.087,Cc1cccc(-c2ccc(C[C@H](NC(=O)[C@H](Cc3ccc(-c4ccccc4C)cc3)NC(=O)[C@H](CC(=O)O)NC(=O)[C@H](CO)NC(=O)[C@@H](NC(=O)[C@H](Cc3ccccc3)NC(=O)[C@@H](NC(=O)CNC(=O)[C@H](CCC(=O)O)NC(=O)[C@H](C)NC(=O)[C@@H](N)Cc3cnc[nH]3)[C@@H](C)O)[C@@H](C)O)C(N)=O)cc2)c1
2,0.215,Cc1cccc(-c2ccc(C[C@H](NC(=O)[C@H](Cc3ccc(-c4ccccc4)cc3)NC(=O)[C@H](CC(=O)O)NC(=O)[C@H](CO)NC(=O)[C@@H](NC(=O)[C@H](Cc3ccccc3)NC(=O)[C@@H](NC(=O)CNC(=O)[C@H](CCC(=O)O)NC(=O)[C@H](C)NC(=O)[C@@H](N)Cc3cnc[nH]3)[C@@H](C)O)[C@@H](C)O)C(N)=O)cc2)c1
3,0.0024,CCc1cc(OC)ccc1-c1ccc(C[C@H](NC(=O)[C@H](CC(=O)O)NC(=O)[C@H](CO)NC(=O)[C@@H](NC(=O)[C@](C)(Cc2ccccc2)NC(=O)[C@@H](NC(=O)CNC(=O)[C@H](CCC(=O)O)NC(=O)[C@H](C)NC(=O)[C@@H](N)Cc2cnc[nH]2)[C@@H](C)O)[C@@H](C)O)C(=O)N[C@@H](Cc2ccc(-c3ccccc3C)cc2)C(N)=O)cc1 (H-HAEGT[αMeF]TSD[Bip(2'-Et-4'-OMe)][Bip(2'-Me)]-NH2)
4,0.39,COc1ccc(-c2ccc(C[C@H](NC(=O)[C@H](Cc3ccc(-c4ccccc4)cc3)NC(=O)[C@H](CC(=O)O)NC(=O)[C@H](CO)NC(=O)[C@@H](NC(=O)[C@H](Cc3ccccc3)NC(=O)[C@@H](NC(=O)CNC(=O)[C@H](CCC(=O)O)NC(=O)[C@H](C)NC(=O)[C@@H](N)Cc3cnc[nH]3)[C@@H](C)O)[C@@H](C)O)C(N)=O)cc2)cc1
5,0.035,COc1ccc(-c2ccc(C[C@H](NC(=O)[C@H](CC(=O)O)NC(=O)[C@H](CO)NC(=O)[C@@H](NC(=O)[C@H](Cc3ccccc3)NC(=O)[C@@H](NC(=O)CNC(=O)[C@H](CCC(=O)O)NC(=O)[C@H](C)NC(=O)[C@@H](N)Cc3cnc[nH]3)[C@@H](C)O)[C@@H](C)O)C(=O)N[C@@H](Cc3ccc(-c4ccccc4C)cc3)C(N)=O)cc2)c(C)c1
6,> 10,C[C@H](NC(=O)[C@@H](N)Cc1cnc[nH]1)C(=O)N[C@@H](CCC(=O)O)C(=O)NCC(=O)N[C@H](C(=O)N[C@@H](Cc1ccccc1)C(=O)N[C@H](C(=O)N[C@@H](CO)C(=O)N[C@@H](CC(=O)O)C(=O)N[C@@H](Cc1ccc(-c2ccccc2)cc1)C(N)=O)[C@@H](C)O)[C@@H](C)O
7,0.022,CCc1ccccc1-c1ccc(C[C@H](NC(=O)[C@H](CC(=O)O)NC(=O)[C@H](CO)NC(=O)[C@@H](NC(=O)[C@H](Cc2ccccc2)NC(=O)[C@@H](NC(=O)CNC(=O)[C@H](CCC(=O)O)NC(=O)[C@H](C)NC(=O)[C@@H](N)Cc2cnc[nH]2)[C@@H](C)O)[C@@H](C)O)C(=O)N[C@@H](Cc2ccc(-c3ccccc3C)cc2)C(N)=O)cc1
8,0.965,COc1cccc(-c2ccc(C[C@H](NC(=O)[C@H](CC(=O)O)NC(=O)[C@H](CO)NC(=O)[C@@H](NC(=O)[C@H](Cc3ccccc3)NC(=O)[C@@H](NC(=O)CNC(=O)[C@H](CCC(=O)O)NC(=O)[C@H](C)NC(=O)[C@@H](N)Cc3cnc[nH]3)[C@@H](C)O)[C@@H](C)O)C(=O)N[C@@H](Cc3ccc(-c4ccccc4C)cc3)C(N)=O)cc2)c1

# Biological target: T1, Glucagon-like peptide 1 receptor
# Experiment: Displacement of [125I]GLP1 from human GLP1R expressed in CHO cells
# Format: cell-based
row,Structure (SMILES),Activity
1,C[C@H](NC(=O)[C@@H](N)Cc1cnc[nH]1)C(=O)N[C@@H](CCC(=O)O)C(=O)NCC(=O)N[C@H](C(=O)N[C@@H](Cc1ccccc1)C(=O)N[C@H](C(=O)N[C@@H](CO)C(=O)N[C@@H](CC(=O)O)C(=O)N[C@@H](Cc1ccc(-c2ccccc2)cc1)C(=O)N[C@@H](Cc1ccc(-c2ccccc2)cc1)C(N)=O)[C@@H](C)O)[C@@H](C)O,Active

# Biological target: T1, Glucagon-like peptide 1 receptor
# Experiment: Agonist activity at human GLP1R expressed in CHO cells assessed as stimulation of intracellular [3H]cAMP accumulation at 1 to 100 nM after 30 mins by scintillation proximity assay in presence of GLP1R antagonist truncated exendin-4(9-39)
# Format: functional, cell-based
# Procedure, shortened: as §1
row,Structure (SMILES),Activity
1,C[C@H](NC(=O)[C@@H](N)Cc1cnc[nH]1)C(=O)N[C@@H](CCC(=O)O)C(=O)NCC(=O)N[C@H](C(=O)N[C@@H](Cc1ccccc1)C(=O)N[C@H](C(=O)N[C@@H](CO)C(=O)N[C@@H](CC(=O)O)C(=O)N[C@@H](Cc1ccc(-c2ccccc2)cc1)C(=O)N[C@@H](Cc1ccc(-c2ccccc2)cc1)C(N)=O)[C@@H](C)O)[C@@H](C)O,inactive
